The test system of one test is Leishmania mexicana. The test is described as follows: Antileishmanial activity against Leishmania mexicana WHO-MOHM/B2/82/BELZ promastigote at 40 ug/mL by XTT assay. In kind it is functional, organism-based. In short, it runs like this: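 Promastigotes of L. mexicana (WHO-MOHM/B2/82/BELZ), cultured by established protocols, in a colorimetric growth assay; read-out is reduction of the tetrazolium salt XTT to a water-soluble formazan. Compounds tested at 40 µg/mL.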
(In general: Tetrazolium assays rely on reduction of a dye to a coloured formazan, in cell work by metabolically active cells.)

A further test relates to Trypanosoma cruzi. The test is described as follows: Antitrypanosomal activity against Trypanosoma cruzi Tulahuen at 50 ug/mL by beta-galactosidase assay. In kind it is functional, organism-based. The method, boiled down: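 A transgenic T. cruzi expressing β-galactosidase (Tulahuen strain, clone C4) was used. Growth of the intracellular stage was read from cleavage of the colorimetric substrate chlorophenol red-β-D-galactoside. Compounds tested at 50 µg/mL.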

Another test relates to Plasmodium falciparum. Put plainly: Antiplasmodial activity against chloroquine-resistant Plasmodium falciparum W2. In kind it is functional, organism-based.
Another test relates to Vero. Put plainly: Cytotoxicity against african green monkey Vero cells after 4 hrs by MTT assay. As to conditions: Chlorocebus sabaeus. In kind it is cell-based.

Results on five compounds are retold here after ChEMBL document CHEMBL1157951, “Weakly antimalarial flavonol arabinofuranosides from Calycolpus warszewiczianus” (J Nat Prod, 2006).

The structures appear in SMILES notation. Calls of active or inactive are those of the source. The calls are words filed in the database; no cut-off is given here.

On to `CC(=O)O[C@@H]1[C@@H](O)[C@H](Oc2c(-c3cc(O)c(O)c(O)c3)oc3cc(O)cc(O)c3c2=O)O[C@H]1CO`, for which the outcome in the test with Leishmania mexicana and in the test on Trypanosoma cruzi was inactive.

As for `O=c1c(O[C@@H]2O[C@@H](CO)[C@H](O)[C@H]2O)c(-c2cc(O)c(O)c(O)c2)oc2cc(O)cc(O)c12`, in the test on Plasmodium falciparum, the IC50 was found to be 27.8 µM. The result in the test with Leishmania mexicana and in the test with Trypanosoma cruzi was inactive.

Take `CC(=O)OC[C@@H]1O[C@@H](Oc2c(-c3cc(O)c(O)c(O)c3)oc3cc(O)cc(O)c3c2=O)[C@H](O)[C@H]1OC(C)=O`: the outcome in the test with Leishmania mexicana and in the test with Trypanosoma cruzi was inactive. The compound also showed a 50% inhibitory concentration (IC50) in the test on Vero of 456 µM.

As to `Oc1cc(O)c2c(c1)O[C@H](c1ccc(O)c(O)c1)[C@H](O)C2` [(-)-EPICATECHIN], the 50% inhibitory concentration (IC50) with Plasmodium falciparum was > 50 µM; with Vero, 184 µM.

In the case of `O=C(Oc1cc(O)cc2oc(-c3ccc(O)c(O)c3)c(O[C@@H]3O[C@@H](CO)[C@H](O)[C@H]3O)c(=O)c12)c1cc(O)c(O)c(O)c1`, the IC50 stood at 14.5 µM with Plasmodium falciparum and 86.5 µM in the test with Vero. Also, the result in the test on Leishmania mexicana and in the test on Trypanosoma cruzi was inactive.

As a reminder, the IC50 is the concentration at which inhibition is half-maximal.
